Results published in ChEMBL document CHEMBL1142960, “Synthesis and structure-activity relationships for 2,4-dinitrobenzamide-5-mustards as prodrugs for the Escherichia coli nfsB nitroreductase in gene therapy” (J Med Chem, 2007).
pIC50: −log10 of the molar value. ≈ marks a conversion by molar mass, not a printed value.

system: not listed separately; test: Partition coefficient at pH 7.4 by shake-flask method; assay type: physicochemical; conditions: octanol/water
In short: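 Octanol-water partition coefficient by shake-flask at pH 7.4, reported with SEM.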

SMILES | logD
O=C(NCC(O)CO)c1cc(N(CCBr)CCBr)c([N+](=O)[O-])cc1[N+](=O)[O-] (stereo unspecified) | 1.25

system: V79; test: Antiproliferative activity against chinese hamster wild-type V79 NTR-ve cells after 18 hrs; assay type: functional, cell-based; conditions: Cricetulus griseus, V79, 18 h

SMILES | pIC50
O=C(NCC(O)CO)c1cc(N(CCBr)CCBr)c([N+](=O)[O-])cc1[N+](=O)[O-] (stereo unspecified) | 3.56

system: V79; test: Antiproliferative activity against chinese hamster V79 NTRpuro cells after 18 hrs; assay type: functional, cell-based; conditions: Cricetulus griseus, V79, 18 h

SMILES | pIC50
O=C(NCC(O)CO)c1cc(N(CCBr)CCBr)c([N+](=O)[O-])cc1[N+](=O)[O-] (stereo unspecified) | 6.47

system: V79; test: Selectivity ratio of IC50 for V79 NTR-ve cells to IC50 for V79 NTRpuro cells; assay type: functional, Cricetulus griseus; conditions: not given

SMILES | Ratio IC50
O=C(NCC(O)CO)c1cc(N(CCBr)CCBr)c([N+](=O)[O-])cc1[N+](=O)[O-] (stereo unspecified) | 828

system: EMT6; test: Antiproliferative activity against mouse wild type EMT6 NTR-ve cells after 18 hrs; assay type: functional, cell-based; conditions: EMT6, 18 h

SMILES | pIC50
O=C(NCC(O)CO)c1cc(N(CCBr)CCBr)c([N+](=O)[O-])cc1[N+](=O)[O-] (stereo unspecified) | 3.88

system: EMT6; test: Antiproliferative activity against mouse EMT6 NTRpuro cells after 18 hrs; assay type: functional, cell-based; conditions: EMT6, 18 h

SMILES | pIC50
O=C(NCC(O)CO)c1cc(N(CCBr)CCBr)c([N+](=O)[O-])cc1[N+](=O)[O-] (stereo unspecified) | 7.10

system: EMT6; test: Selectivity ratio of IC50 for EMT6 NTR-ve cells to IC50 forEMT6 NTRpuro cells; assay type: functional, Mus musculus; conditions: not given

SMILES | Ratio IC50
O=C(NCC(O)CO)c1cc(N(CCBr)CCBr)c([N+](=O)[O-])cc1[N+](=O)[O-] (stereo unspecified) | 1670

system: WiDr; test: Antiproliferative activity against human wild type WiDr NTR-ve cells after 18 hrs; assay type: functional, cell-based; conditions: not given

SMILES | pIC50
O=C(NCC(O)CO)c1cc(N(CCBr)CCBr)c([N+](=O)[O-])cc1[N+](=O)[O-] (stereo unspecified) | 3.78

system: WiDr; test: Antiproliferative activity against human WiDr NTRneo cells after 18 hrs; assay type: functional, cell-based; conditions: not given

SMILES | pIC50
O=C(NCC(O)CO)c1cc(N(CCBr)CCBr)c([N+](=O)[O-])cc1[N+](=O)[O-] (stereo unspecified) | 6.20

system: WiDr; test: Selectivity ratio of IC50 for WiDr NTR-ve cells to IC50 for WiDr NTRneo cells; assay type: functional, Homo sapiens; conditions: not given

SMILES | Ratio IC50
O=C(NCC(O)CO)c1cc(N(CCBr)CCBr)c([N+](=O)[O-])cc1[N+](=O)[O-] (stereo unspecified) | 313

system: not listed separately; test: Antiproliferative activity against human wild type Skov3 NTR-ve cells after 18 hrs; assay type: functional, cell-based; conditions: not given

SMILES | pIC50
O=C(NCC(O)CO)c1cc(N(CCBr)CCBr)c([N+](=O)[O-])cc1[N+](=O)[O-] (stereo unspecified) | 3.55

system: V79; test: Clonogenic survival of V79 NTRoua cells after 5 hrs by MCL assay; assay type: functional, Cricetulus griseus; conditions: not given

SMILES | Activity [µM]
O=C(NCC(O)CO)c1cc(N(CCBr)CCBr)c([N+](=O)[O-])cc1[N+](=O)[O-] (stereo unspecified) | 675

system: not listed separately; test: Antiproliferative activity against human Skov3 NTRneo cells after 18 hrs; assay type: functional, cell-based; conditions: SK-OV-3, 18 h

SMILES | pIC50
O=C(NCC(O)CO)c1cc(N(CCBr)CCBr)c([N+](=O)[O-])cc1[N+](=O)[O-] (stereo unspecified) | 6.55

system: not listed separately; test: Selectivity ratio of IC50 for Skov3 NTR-ve cells to IC50 for Skov3 NTRneo cells; assay type: functional, Homo sapiens; conditions: not given

SMILES | Ratio IC50
O=C(NCC(O)CO)c1cc(N(CCBr)CCBr)c([N+](=O)[O-])cc1[N+](=O)[O-] (stereo unspecified) | 1050

system: V79; test: Clonogenic survival of 3% V79 NTRpuro cells in co-cultures with 97% V79 NTRoua after 5 hrs by MCL assay; assay type: functional, Cricetulus griseus; conditions: not given
In short: (§1)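 Multicellular layer cocultures of 3% V79-NTRpuro activators and 97% V79oua NTR-ve targets (ouabain-resistant), exposed to prodrug for 5 h. MCLs were then trypsin-dissociated and plated in ouabain or puromycin selective media for clonogenic survival. C10 (10% survival) interpolated for activators and targets; AC/TC ratio derived. Mean with SEM or range over independent experiments.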

SMILES | Activity [µM]
O=C(NCC(O)CO)c1cc(N(CCBr)CCBr)c([N+](=O)[O-])cc1[N+](=O)[O-] (stereo unspecified) | 18

system: V79; test: Clonogenic survival of 97% V79 NTRoua cells in co-cultures with 3% V79 NTRpuro cells after 5 hrs by MCL assay; assay type: functional, Cricetulus griseus; conditions: not given; in short: as §1

SMILES | Activity [µM]
O=C(NCC(O)CO)c1cc(N(CCBr)CCBr)c([N+](=O)[O-])cc1[N+](=O)[O-] (stereo unspecified) | 98

system: not listed separately; test: Toxicity in ip dosed CD1 nude mouse in DMSO/PEG; assay type: organism-based; conditions: in vivo
In short: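 Maximum tolerated dose (MTD) determined in CD-1 nude mice after a single i.p. injection of prodrug, given in the vehicle named in each line.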

SMILES | MTD [µmol/kg]
O=C(NCC(O)CO)c1cc(N(CCBr)CCBr)c([N+](=O)[O-])cc1[N+](=O)[O-] (stereo unspecified) | 1330

system: EMT6; test: Antitumor activity against mixed mouse EMT6/EMT6 NTRpuro cells injected in CD1 nude mouse assessed as cell kill at 1330 umol/kg, ip in DMSO/PEG after 18 hrs; assay type: functional; conditions: not given

SMILES | LCK
O=C(NCC(O)CO)c1cc(N(CCBr)CCBr)c([N+](=O)[O-])cc1[N+](=O)[O-] (stereo unspecified) | >3.36

system: WiDr; test: Antitumor activity against mixed human 10% WiDr NTRneo/ 90% WiDr tumor cells injected in CD1 nude mouse assessed as growth delay at 1330 umol/kg, ip in DMSO/PEG; assay type: functional; conditions: not given
In short: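 WiDr-NTRneo tumours (100% NTR+ve, or 1:9 NTR+ve:NTR-ve mixtures) in CD-1 nude mice, given a single i.p. dose at MTD. Read-out is median growth delay to 15 mm mean diameter, plus tumours not palpable 100 days after treatment. Aziridine given at 200 µmol/kg as positive control in every experiment.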

SMILES | Activity [days]
O=C(NCC(O)CO)c1cc(N(CCBr)CCBr)c([N+](=O)[O-])cc1[N+](=O)[O-] (stereo unspecified) | 22

system: not listed separately; test: Solubility in alpha MEM; assay type: physicochemical; conditions: not given
In short: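 Solubility (mM) in α-MEM with 5% fetal calf serum at ambient temperature, measured by HPLC.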

SMILES | solubility [µM]
O=C(NCC(O)CO)c1cc(N(CCBr)CCBr)c([N+](=O)[O-])cc1[N+](=O)[O-] (stereo unspecified) | 1700 (≈ 874 µg/mL)

system: not listed separately; test: Stability in alpha MEM at 37 degC after 24 hrs; assay type: physicochemical; conditions: read-out: Stability
In short: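 Percent parent compound remaining, by HPLC, after holding in α-MEM with 5% fetal calf serum at 37 °C for 24 h.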

SMILES | remaining at 24 h [%]
O=C(NCC(O)CO)c1cc(N(CCBr)CCBr)c([N+](=O)[O-])cc1[N+](=O)[O-] (stereo unspecified) | 102
